Assay results taken from ChEMBL document CHEMBL5104176 (J Med Chem, 2022).
pIC50, pKi: −log10 of the molar value.

Experiments:
D(2) dopamine receptor = D(2) dopamine receptor (Homo sapiens, UniProt P14416); experiment: Displacement of [3H]N-methylspiperone from human D2L receptor expressed in HEK293T cell membrane incubated for 1 hr by MicroBeta scintillation counting method; type: cell membranes
Outline: (§1)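 Membranes from stably transfected HEK293 cells (hD2L, hD3 or hD4.4), 20 μg (D2, D3) or 30 μg (D4) protein/well. Incubated 1 h at room temperature in EBSS binding buffer, pH 7.4, with 0.4 nM [3H]N-methylspiperone and 10 half-log dilutions in triplicate. 10 μM (+)-butaclamol defines nonspecific binding. GF filtration, scintillation counting.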

[1] = Selectivity ratio of Ki for displacement of [3H]N-methylspiperone from human D3R expressed in HEK293T cell membrane to Ki for displacement of [3H]N-methylspiperone from human D4.4 receptor expressed in HEK293T cell membrane
[2] = Selectivity ratio of Ki for displacement of [3H]N-methylspiperone from human D2L receptor expressed in HEK293T cell membrane to Ki for displacement of [3H]N-methylspiperone from human D4.4 receptor expressed in HEK293T cell membrane
D(4) dopamine receptor [3] = target: T1, D(4) dopamine receptor (Homo sapiens, UniProt P21917); experiment: Displacement of [3H]N-methylspiperone from human D4.4 receptor expressed in HEK293T cell membrane incubated for 1 hr by MicroBeta scintillation counting method; type: cell membranes
T1 sequence (P21917 whole entry): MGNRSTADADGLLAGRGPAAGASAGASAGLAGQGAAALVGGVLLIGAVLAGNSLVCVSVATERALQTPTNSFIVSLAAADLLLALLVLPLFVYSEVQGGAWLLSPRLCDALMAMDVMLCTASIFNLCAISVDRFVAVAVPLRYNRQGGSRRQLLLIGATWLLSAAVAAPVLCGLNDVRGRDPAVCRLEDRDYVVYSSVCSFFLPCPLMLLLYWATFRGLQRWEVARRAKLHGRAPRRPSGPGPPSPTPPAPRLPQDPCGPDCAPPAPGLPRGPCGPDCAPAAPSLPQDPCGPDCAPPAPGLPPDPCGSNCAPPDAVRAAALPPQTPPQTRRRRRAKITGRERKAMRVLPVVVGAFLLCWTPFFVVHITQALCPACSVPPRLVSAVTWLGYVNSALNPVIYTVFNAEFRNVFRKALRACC

D(3) dopamine receptor = D(3) dopamine receptor (Homo sapiens, UniProt P35462); experiment: Displacement of [3H]N-methylspiperone from human D3R receptor expressed in HEK293T cell membrane incubated for 1 hr by MicroBeta scintillation counting method; type: cell membranes
Outline: as §1, with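 “counting. Ki by Cheng–Prusoff from ≥3 experiments; selectivity is the Ki ratio.” for “counting.”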

D(4) dopamine receptor [4] = target: T1, D(4) dopamine receptor; experiment: Displacement of [3H]7-OH-DPAT from human D4.4 receptor expressed in HEK293T cell membrane incubated for 1.5 hrs by MicroBeta scintillation counting method; type: cell membranes
Outline: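 Fresh membranes from HEK293 cells stably expressing hD4.4 (about 50–60 μg protein/well) in 50 mM Tris, 10 mM MgCl2, 1 mM EDTA, pH 7.4. Radioligand was 3 nM final; incubation 1.5 h at room temperature. Nonspecific binding was set with 10 μM (+)-butaclamol; DMSO was 3% final. Ten half-log dilutions were run in triplicate, then filtered. Ki came from IC50 by Cheng–Prusoff, from at least three independent experiments.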

[5] = target: T2, D(4) dopamine receptor (Homo sapiens) (UniProt P21917); experiment: Agonist activity at D4R (unknown origin) expressed in human HEK293T cells assessed as G0 protein activation measured after 2.5 mins by BRET assay relative to control; type: functional, cell-based
T2 sequence (whole entry): T1 sequence (P21917 whole entry)
Outline: (§2)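 Transiently transfected HEK293T cells (15 μg plasmid cDNA, polyethyleneimine, 6 h, assayed after 48 h). Gαi1 or GαoA fused to RLuc8 and Gγ2 to mVenus for G protein activation; D4 receptor fused to RLuc8 and β-arrestin to mVenus for recruitment. About 2×10^5 cells/well in PBS with 0.1% glucose and 200 μM Na bisulfite. Coelenterazine H 5 μM. Read 530/485 nm; RLuc8-only background subtracted.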

[6] = target: T2, D(4) dopamine receptor (Homo sapiens); experiment: Agonist activity at D4R (unknown origin) expressed in human HEK293T cells assessed as Gi protein activation measured after 2.5 mins by BRET assay relative to control; type: functional, cell-based; outline: as §2
[7] = target: T2, D(4) dopamine receptor (Homo sapiens); experiment: Agonist activity at D4R (unknown origin) expressed in human HEK293T cells assessed as beta arrestin-2 recruitment measured after 2.5 mins by BRET assay relative to control; type: functional, cell-based; outline: as §2
D(4) dopamine receptor [8] = target: T1, D(4) dopamine receptor; experiment: Antagonist activity at D4R (unknown origin) expressed in human HEK293T cells assessed as inhibition of dopamine-induced Gi protein activation pretreated for 10 mins followed by dopamine addition and measured after 2.5 mins by BRET assay; type: functional, cell-based
D(4) dopamine receptor [9] = target: T1, D(4) dopamine receptor; experiment: Antagonist activity at D4R (unknown origin) expressed in human HEK293T cells assessed as inhibition of dopamine-induced G0 protein activation pretreated for 10 mins followed by dopamine addition and measured after 2.5 mins by BRET assay; type: functional, cell-based
D(4) dopamine receptor [10] = target: T1, D(4) dopamine receptor; experiment: Antagonist activity at D4R (unknown origin) expressed in human HEK293T cells assessed as inhibition of dopamine-induced beta arrestin-2 recruitment pretreated for 10 mins followed by dopamine addition and measured after 2.5 mins by BRET assay; type: functional, cell-based

Sequence of D(3) dopamine receptor (P35462 whole entry): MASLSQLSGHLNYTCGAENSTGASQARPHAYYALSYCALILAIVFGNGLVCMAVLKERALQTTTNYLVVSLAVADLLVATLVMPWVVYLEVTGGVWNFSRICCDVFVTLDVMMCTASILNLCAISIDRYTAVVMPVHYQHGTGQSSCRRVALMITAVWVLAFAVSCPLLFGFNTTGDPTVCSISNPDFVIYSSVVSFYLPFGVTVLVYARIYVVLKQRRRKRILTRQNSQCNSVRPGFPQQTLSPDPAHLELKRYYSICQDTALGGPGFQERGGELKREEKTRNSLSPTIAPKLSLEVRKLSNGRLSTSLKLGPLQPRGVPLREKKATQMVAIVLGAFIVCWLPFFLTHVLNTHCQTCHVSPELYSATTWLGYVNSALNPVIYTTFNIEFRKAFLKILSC
Sequence of D(2) dopamine receptor (P14416 whole entry): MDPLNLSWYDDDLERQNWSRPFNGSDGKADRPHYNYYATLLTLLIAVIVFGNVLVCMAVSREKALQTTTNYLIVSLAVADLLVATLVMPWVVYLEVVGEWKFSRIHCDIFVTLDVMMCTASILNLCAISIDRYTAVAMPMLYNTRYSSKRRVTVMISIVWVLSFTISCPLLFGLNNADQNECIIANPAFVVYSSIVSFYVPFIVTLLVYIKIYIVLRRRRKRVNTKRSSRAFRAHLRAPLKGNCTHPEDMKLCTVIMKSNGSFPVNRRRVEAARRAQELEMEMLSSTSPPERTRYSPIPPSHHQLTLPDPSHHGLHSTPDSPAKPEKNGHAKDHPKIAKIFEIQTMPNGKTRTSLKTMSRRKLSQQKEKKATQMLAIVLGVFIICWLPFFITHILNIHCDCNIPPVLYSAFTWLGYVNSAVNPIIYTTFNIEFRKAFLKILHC

SMILES	pKi (D(2) dopamine receptor)	Ratio Ki [1]	Ratio Ki [2]	pKi (D(4) dopamine receptor [3])	pKi (D(3) dopamine receptor)	pKi (D(4) dopamine receptor [4])	Emax [5]	Emax [6]	Emax [7]	pIC50 (D(4) dopamine receptor [8])	pIC50 (D(4) dopamine receptor [9])	pIC50 (D(4) dopamine receptor [10])
Cc1ccccc1N1CCN(CCCN2C(=O)CCc3ccccc32)CC1	6.40	204	295	8.87	6.56							
COc1cccc(N2CCN(CCCN3C(=O)CCc4ccccc43)CC2)c1	5.51	372	741	8.38	5.81							
O=C1CCc2ccccc2N1CCCN1CCN(c2ccccc2[N+](=O)[O-])CC1	6.88	316	324	9.39	6.89							
O=C1CCc2ccccc2N1CCCN1CCN(c2ccc([N+](=O)[O-])cc2)CC1	4.62	1660	3630	8.18	4.96							
O=C1CCc2ccccc2N1CCCCCN1CCN(c2ccccc2)CC1	6.55	8	12	7.63	6.71							
O=C1CCc2ccccc2N1CCN1CCN(c2ccccc2)CC1	4.89	17	204	7.20	5.97							
c1ccc(N2CCN(CCCc3nc4ccccc4[nH]3)CC2)cc1	5.21	28	204	7.52	6.08							
O=C1CCc2ccccc2N1CCCN1CCN(c2cccc(Cl)c2Cl)CC1				9.16	7.67							
c1ccc(N2CCN(CCCc3nc4ccccc4s3)CC2)cc1	5.75	68	174	7.99	6.16							
O=C1CCc2ccccc2N1CCCN1CCN(c2cccc([N+](=O)[O-])c2)CC1	5.60	355	708	8.45	5.90							
O=C1CCc2ccccc2N1CCCN1CCN(c2ccccc2)CC1		457	380									
O=C1CCc2ccccc2N1CCCN1CCN(c2ccc(Cl)c(Cl)c2)CC1	6.02	725	1100	9.06	6.20							
O=C1CCc2ccccc2N1CCCN1CCN(c2cccc(Cl)c2)CC1	6.12	269	724	8.98	6.55	9.11						
N#Cc1ccccc1N1CCN(CCCN2C(=O)CCc3ccccc32)CC1	6.45	316	331	8.97	6.47							
COc1ccc(N2CCN(CCCN3C(=O)CCc4ccccc43)CC2)cc1	4.68	1200	3020	8.16	5.08		0%	0%	0%	6.57	6.97	6.41
